ChEMBL document CHEMBL2157880, “Synthesis, antimycobacterial and antibacterial activity of ciprofloxacin derivatives containing a N-substituted benzyl moiety” (2012)
Converted amounts (≈) assume the structure as drawn.

Key:
Format in all cases: functional
Enterococcus faecium [1] = experiment: Antibacterial activity against Enterococcus faecium 10-9 after 18 to 24 hrs by NCCLS method
Procedure, shortened: (§1)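 Standard NCCLS (M100-S11) MIC testing against Gram-positive and Gram-negative strains. Plates were incubated at 35 °C for 18–24 h. The MIC was read as the lowest concentration giving complete inhibition of visible bacterial growth.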

Klebsiella pneumoniae [2] = experiment: Antibacterial activity against extended spectrum beta-lactamases producing Klebsiella pneumoniae 10-1 after 18 to 24 hrs by NCCLS method; procedure, shortened: as §1
Escherichia coli [3] = experiment: Antibacterial activity against extended spectrum beta-lactamases producing Escherichia coli 10-2 after 18 to 24 hrs by NCCLS method; procedure, shortened: as §1
Staphylococcus aureus [4] = experiment: Antibacterial activity against methicillin-resistant Staphylococcus aureus 10-13 after 18 to 24 hrs by NCCLS method
Procedure, shortened: (§2)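 Incubated at 35 °C for 18–24 h under NCCLS (M100-S11) standards. MIC was read as the lowest concentration giving complete inhibition of visible bacterial growth.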

Staphylococcus aureus [5] = experiment: Antibacterial activity against methicillin-resistant Staphylococcus aureus 10-11 after 18 to 24 hrs by NCCLS method; procedure, shortened: as §2
Klebsiella pneumoniae [6] = experiment: Antibacterial activity against extended spectrum beta-lactamases producing Klebsiella pneumoniae 10-2 after 18 to 24 hrs by NCCLS method; procedure, shortened: as §1
Escherichia coli [7] = experiment: Antibacterial activity against Escherichia coli 10-3 after 18 to 24 hrs by NCCLS method; procedure, shortened: as §1
Escherichia coli [8] = experiment: Antibacterial activity against extended spectrum beta-lactamases producing Escherichia coli 10-4 after 18 to 24 hrs by NCCLS method; procedure, shortened: as §1
Escherichia coli [9] = experiment: Antibacterial activity against Escherichia coli 10-1 after 18 to 24 hrs by NCCLS method; procedure, shortened: as §1
[10] = tested on: Staphylococcus epidermidis; experiment: Antibacterial activity against methicillin-resistant Staphylococcus epidermidis 10-10 after 18 to 24 hrs by NCCLS method; procedure, shortened: as §2
Klebsiella pneumoniae [11] = experiment: Antibacterial activity against Klebsiella pneumoniae 10-2 after 18 to 24 hrs by NCCLS method; procedure, shortened: as §1
Klebsiella pneumoniae [12] = experiment: Antibacterial activity against extended spectrum beta-lactamases producing Klebsiella pneumoniae 10-3 after 18 to 24 hrs by NCCLS method; procedure, shortened: as §1
Pseudomonas aeruginosa [13] = experiment: Antibacterial activity against Pseudomonas aeruginosa 10-18 after 18 to 24 hrs by NCCLS method; procedure, shortened: as §1
Staphylococcus aureus [14] = experiment: Antibacterial activity against methicillin-sensitive Staphylococcus aureus 10-14 after 18 to 24 hrs by NCCLS method; procedure, shortened: as §1
Klebsiella pneumoniae [15] = experiment: Antibacterial activity against Klebsiella pneumoniae 10-4 after 18 to 24 hrs by NCCLS method; procedure, shortened: as §1
Enterococcus faecalis [16] = experiment: Antibacterial activity against Enterococcus faecalis 10-6 after 18 to 24 hrs by NCCLS method; procedure, shortened: as §1
Streptococcus pneumoniae [17] = experiment: Antibacterial activity against Streptococcus pneumoniae 10-6 after 18 to 24 hrs by NCCLS method; procedure, shortened: as §1
Staphylococcus aureus [18] = experiment: Antibacterial activity against methicillin-resistant Staphylococcus aureus 10-15 after 18 to 24 hrs by NCCLS method; procedure, shortened: as §2
Pseudomonas aeruginosa [19] = experiment: Antibacterial activity against Pseudomonas aeruginosa 10-20 after 18 to 24 hrs by NCCLS method; procedure, shortened: as §1
Enterococcus faecalis [20] = experiment: Antibacterial activity against Enterococcus faecalis 10-5 after 18 to 24 hrs by NCCLS method; procedure, shortened: as §1
Escherichia coli [21] = experiment: Antibacterial activity against Escherichia coli 10-2 after 18 to 24 hrs by NCCLS method; procedure, shortened: as §1
Streptococcus pneumoniae [22] = experiment: Antibacterial activity against Streptococcus pneumoniae 10-1 after 18 to 24 hrs by NCCLS method; procedure, shortened: as §1
Enterococcus faecium [23] = experiment: Antibacterial activity against Enterococcus faecium 10-6 after 18 to 24 hrs by NCCLS method; procedure, shortened: as §1
Pseudomonas aeruginosa [24] = experiment: Antibacterial activity against Pseudomonas aeruginosa 10-5 after 18 to 24 hrs by NCCLS method; procedure, shortened: as §1
Pseudomonas aeruginosa [25] = experiment: Antibacterial activity against Pseudomonas aeruginosa 10-15 after 18 to 24 hrs by NCCLS method; procedure, shortened: as §1
Escherichia coli [26] = experiment: Antibacterial activity against Escherichia coli ATCC 25922 after 18 to 24 hrs by NCCLS method; procedure, shortened: as §1
Escherichia coli [27] = experiment: Antibacterial activity against extended spectrum beta-lactamases producing Escherichia coli 10-3 after 18 to 24 hrs by NCCLS method; procedure, shortened: as §1
[28] = tested on: Staphylococcus epidermidis; experiment: Antibacterial activity against methicillin-sensitive Staphylococcus epidermidis 10-15 after 18 to 24 hrs by NCCLS method; procedure, shortened: as §2
Klebsiella pneumoniae [29] = experiment: Antibacterial activity against Klebsiella pneumoniae 10-3 after 18 to 24 hrs by NCCLS method; procedure, shortened: as §1
[30] = tested on: Mycobacterium tuberculosis; experiment: Antimycobacterial activity against Mycobacterium tuberculosis H37Rv ATCC 27294 by microplate alamar blue assay
Procedure, shortened: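 Microplate Alamar Blue fluorescence assay on strain H37Rv ATCC 27294. MIC was the lowest concentration cutting fluorescence by ≥90% against the mean of replicate bacterium-only controls.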

Pseudomonas aeruginosa [31] = experiment: Antibacterial activity against Pseudomonas aeruginosa 10-12 after 18 to 24 hrs by NCCLS method; procedure, shortened: as §1
[32] = tested on: Staphylococcus epidermidis; experiment: Antibacterial activity against methicillin-resistant Staphylococcus epidermidis 10-13 after 18 to 24 hrs by NCCLS method; procedure, shortened: as §2
Pseudomonas aeruginosa [33] = experiment: Antibacterial activity against Pseudomonas aeruginosa 10-9 after 18 to 24 hrs by NCCLS method; procedure, shortened: as §1
Staphylococcus aureus [34] = experiment: Antibacterial activity against methicillin-sensitive Staphylococcus aureus 10-13 after 18 to 24 hrs by NCCLS method; procedure, shortened: as §1
[35] = tested on: Staphylococcus epidermidis; experiment: Antibacterial activity against methicillin-sensitive Staphylococcus epidermidis 10-11 after 18 to 24 hrs by NCCLS method; procedure, shortened: as §1
Enterococcus faecalis [36] = experiment: Antibacterial activity against Enterococcus faecalis 10-7 after 18 to 24 hrs by NCCLS method; procedure, shortened: as §1
Staphylococcus aureus [37] = experiment: Antibacterial activity against methicillin-sensitive Staphylococcus aureus 10-11 after 18 to 24 hrs by NCCLS method; procedure, shortened: as §1
Staphylococcus aureus [38] = experiment: Antibacterial activity against Staphylococcus aureus ATCC 2592 after 18 to 24 hrs by NCCLS method; procedure, shortened: as §1

| Structure (SMILES) | MIC (Enterococcus faecium [1]) | MIC (Klebsiella pneumoniae [2]) | MIC (Escherichia coli [3]) | MIC (Staphylococcus aureus [4]) | MIC (Staphylococcus aureus [5]) | MIC (Klebsiella pneumoniae [6]) | MIC (Escherichia coli [7]) | MIC (Escherichia coli [8]) | MIC (Escherichia coli [9]) | MIC [10] | MIC (Klebsiella pneumoniae [11]) | MIC (Klebsiella pneumoniae [12]) | MIC (Pseudomonas aeruginosa [13]) | MIC (Staphylococcus aureus [14]) | MIC (Klebsiella pneumoniae [15]) | MIC (Enterococcus faecalis [16]) | MIC (Streptococcus pneumoniae [17]) | MIC (Staphylococcus aureus [18]) | MIC (Pseudomonas aeruginosa [19]) | MIC (Enterococcus faecalis [20]) | further results |
| --- | --- | --- | --- | --- | --- | --- | --- | --- | --- | --- | --- | --- | --- | --- | --- | --- | --- | --- | --- | --- | --- |
| COc1cc(CN2CCN(c3cc4c(cc3F)c(=O)c(C(=O)O)cn4C3CC3)CC2)cc(OC)c1 | > 128 µg/mL | > 128 µg/mL | > 128 µg/mL | > 128 µg/mL | 128 µg/mL (≈ 266 µM) | > 128 µg/mL | > 128 µg/mL | > 128 µg/mL | > 128 µg/mL | > 128 µg/mL | > 128 µg/mL | > 128 µg/mL | 128 µg/mL (≈ 266 µM) | 1 µg/mL (≈ 2.08 µM) | > 128 µg/mL | > 128 µg/mL | > 128 µg/mL | 64 µg/mL (≈ 133 µM) | 64 µg/mL (≈ 133 µM) | 128 µg/mL (≈ 266 µM) | MIC (Escherichia coli [21]): > 128 µg/mL; MIC (Streptococcus pneumoniae [22]): 8 µg/mL (≈ 16.6 µM); MIC (Enterococcus faecium [23]): 16 µg/mL (≈ 33.2 µM); MIC (Pseudomonas aeruginosa [24]): 64 µg/mL (≈ 133 µM); MIC (Pseudomonas aeruginosa [25]): 64 µg/mL (≈ 133 µM); MIC (Escherichia coli [26]): 1 µg/mL (≈ 2.08 µM); MIC (Escherichia coli [27]): > 128 µg/mL; MIC [28]: 128 µg/mL (≈ 266 µM); MIC (Klebsiella pneumoniae [29]): 64 µg/mL (≈ 133 µM); MIC [30]: 2 µg/mL (≈ 4.15 µM); MIC (Pseudomonas aeruginosa [31]): 64 µg/mL (≈ 133 µM); MIC [32]: 128 µg/mL (≈ 266 µM); MIC (Pseudomonas aeruginosa [33]): 128 µg/mL (≈ 266 µM); MIC (Staphylococcus aureus [34]): 0.5 µg/mL (≈ 1.04 µM); MIC [35]: 4 µg/mL (≈ 8.31 µM); MIC (Enterococcus faecalis [36]): > 128 µg/mL; MIC (Staphylococcus aureus [37]): 1 µg/mL (≈ 2.08 µM); MIC (Staphylococcus aureus [38]): 1 µg/mL (≈ 2.08 µM) |
| COc1cc(CN2CCN(c3cc4c(cc3F)c(=O)c(C(=O)O)cn4C3CC3)CC2)c([N+](=O)[O-])cc1OC | 64 µg/mL (≈ 122 µM) | > 128 µg/mL | > 128 µg/mL | 64 µg/mL (≈ 122 µM) | 64 µg/mL (≈ 122 µM) | > 128 µg/mL | 8 µg/mL (≈ 15.2 µM) | > 128 µg/mL | > 128 µg/mL | 16 µg/mL (≈ 30.4 µM) | > 128 µg/mL | > 128 µg/mL | 8 µg/mL (≈ 15.2 µM) | 1 µg/mL (≈ 1.9 µM) | > 128 µg/mL | 128 µg/mL (≈ 243 µM) | 128 µg/mL (≈ 243 µM) | 16 µg/mL (≈ 30.4 µM) | 4 µg/mL (≈ 7.6 µM) | 16 µg/mL (≈ 30.4 µM) | MIC (Escherichia coli [21]): 8 µg/mL (≈ 15.2 µM); MIC (Streptococcus pneumoniae [22]): 8 µg/mL (≈ 15.2 µM); MIC (Enterococcus faecium [23]): 8 µg/mL (≈ 15.2 µM); MIC (Pseudomonas aeruginosa [24]): 8 µg/mL (≈ 15.2 µM); MIC (Pseudomonas aeruginosa [25]): 8 µg/mL (≈ 15.2 µM); MIC (Escherichia coli [26]): 2 µg/mL (≈ 3.8 µM); MIC (Escherichia coli [27]): > 128 µg/mL; MIC [28]: 16 µg/mL (≈ 30.4 µM); MIC (Klebsiella pneumoniae [29]): 8 µg/mL (≈ 15.2 µM); MIC [30]: > 32 µg/mL; MIC (Pseudomonas aeruginosa [31]): 16 µg/mL (≈ 30.4 µM); MIC [32]: 16 µg/mL (≈ 30.4 µM); MIC (Pseudomonas aeruginosa [33]): 8 µg/mL (≈ 15.2 µM); MIC (Staphylococcus aureus [34]): 2 µg/mL (≈ 3.8 µM); MIC [35]: 2 µg/mL (≈ 3.8 µM); MIC (Enterococcus faecalis [36]): 16 µg/mL (≈ 30.4 µM); MIC (Staphylococcus aureus [37]): 1 µg/mL (≈ 1.9 µM); MIC (Staphylococcus aureus [38]): 1 µg/mL (≈ 1.9 µM) |
